Test results from ChEMBL document CHEMBL1131423, “N-(2-Benzoylphenyl)-L-tyrosine PPARgamma agonists. 2. Structure-activity relationship and optimization of the phenyl alkyl ether moiety” (J Med Chem, 1998).
In brackets after ≈: the same amount, converted by molar mass. Activity calls are given as the source filed them. No cut-off for these calls is given here.

Columns and labels:
[1] = molecular target: T1, Peroxisome proliferator-activated receptor gamma (Homo sapiens, UniProt P37231); assay: Inhibition by 50% of in vitro binding to Peroxisome proliferator activated receptor gamma
T1 sequence (P37231 whole entry): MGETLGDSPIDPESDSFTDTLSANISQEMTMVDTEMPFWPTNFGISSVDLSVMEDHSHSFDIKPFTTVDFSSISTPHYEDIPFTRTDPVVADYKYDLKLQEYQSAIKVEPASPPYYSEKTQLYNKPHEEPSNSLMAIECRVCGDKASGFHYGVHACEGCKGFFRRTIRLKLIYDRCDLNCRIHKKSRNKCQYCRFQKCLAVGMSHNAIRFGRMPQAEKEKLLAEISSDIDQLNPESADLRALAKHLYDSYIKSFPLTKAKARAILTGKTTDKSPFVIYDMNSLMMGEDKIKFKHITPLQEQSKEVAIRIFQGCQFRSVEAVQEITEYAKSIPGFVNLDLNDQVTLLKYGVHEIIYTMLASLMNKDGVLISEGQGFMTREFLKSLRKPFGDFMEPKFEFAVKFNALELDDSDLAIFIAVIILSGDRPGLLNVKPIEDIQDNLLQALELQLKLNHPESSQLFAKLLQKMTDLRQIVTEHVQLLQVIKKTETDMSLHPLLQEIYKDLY

[2] = molecular target: Peroxisome proliferator-activated receptor gamma (Homo sapiens) (UniProt P37231); assay: Compound was tested in vitro for inhibiting the 50% binding of Peroxisome proliferator activated receptor gamma; IA = Inactive
[3] = The solubility determined by equilibrating an excess of solid material in 500 microL of pH 7.4 phosphate buffer; format: ADME; settings: read-out: S
In short: (§1)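 Samples are filtered (0.22 µm) and diluted in water/acetonitrile 60:40. The dissolved concentration is measured by reversed-phase HPLC on a phenyl column with 0.05% TFA water/acetonitrile (60:40), 1 mL/min, and UV detection at each compound's maximum. Results are in mg/mL.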

[4] = The solubility determined by equilibrating an excess of solid material in 500 microL of simulated gastric fluid; format: ADME; settings: read-out: S; in short: as §1
[5] = molecular target: T2, Peroxisome proliferator-activated receptor alpha (Homo sapiens, UniProt Q07869); assay: Tested in vitro for inhibiting the 50% binding of Peroxisome proliferator activated receptor alpha
T2 sequence (Q07869 whole entry): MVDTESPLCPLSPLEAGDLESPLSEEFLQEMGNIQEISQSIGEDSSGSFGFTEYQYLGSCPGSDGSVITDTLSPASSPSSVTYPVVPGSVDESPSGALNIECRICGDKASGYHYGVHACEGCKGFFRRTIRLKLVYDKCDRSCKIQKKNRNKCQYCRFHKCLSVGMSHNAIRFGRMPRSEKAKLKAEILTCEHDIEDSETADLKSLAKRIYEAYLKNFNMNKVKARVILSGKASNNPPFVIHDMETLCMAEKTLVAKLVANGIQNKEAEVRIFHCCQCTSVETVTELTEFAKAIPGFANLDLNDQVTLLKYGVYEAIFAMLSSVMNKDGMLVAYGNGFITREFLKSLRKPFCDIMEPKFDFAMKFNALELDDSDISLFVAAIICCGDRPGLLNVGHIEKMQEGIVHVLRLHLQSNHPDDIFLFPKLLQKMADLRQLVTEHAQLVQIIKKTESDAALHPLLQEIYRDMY

[6] = molecular target: T2, Peroxisome proliferator-activated receptor alpha; assay: In vitro transactivation of Peroxisome proliferator activated receptor alpha.; format: functional
[7] = molecular target: T3, Peroxisome proliferator-activated receptor gamma (Homo sapiens) (UniProt P37231); assay: Inhibition of Peroxisome proliferator activated receptor gamma
T3 sequence (whole entry): T1 sequence (P37231 whole entry)
In short: (§2)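 Competitive radioligand binding to PPARγ with [3H]BRL 49653 as the radioligand. […] It is converted to an apparent Ki by Ki = IC50/(1 + [L]/Kd), and results are given as pKi.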

[8] = molecular target: T3, Peroxisome proliferator-activated receptor gamma (Homo sapiens); assay: Compound was tested in vitro for inhibiting the 50% binding of Peroxisome proliferator activated receptor gamma; IA = Inactive; in short: as §2
[9] = molecular target: T4, Peroxisome proliferator-activated receptor alpha (Homo sapiens) (UniProt Q07869); assay: Compound was tested in vitro for inhibiting the 50% binding of Peroxisome proliferator activated receptor alpha; IA = 'inactive'
T4 sequence (whole entry): T2 sequence (Q07869 whole entry)

| Ki [5] [nM] | EC50 [6] [nM] | Log Ki [7] | SMILES | also measured |
| --- | --- | --- | --- | --- |
| – | – | – | COc1ccccc1C(=O)N1CCC[C@H]1COc1ccc(C[C@H](Nc2ccccc2C(=O)c2ccccc2)C(=O)O)cc1 | Ki [1]: 955 nM |
| – | – | – | Cc1cc(C(C)C)ccc1CCOc1ccc(C[C@H](Nc2ccccc2C(=O)c2ccccc2)C(=O)O)cc1 | Log Ki [2]: inactive |
| > 3020 | > 10000 | – | Cc1sc(N2CCNCC2)nc1CCOc1ccc(C[C@H](Nc2ccccc2C(=O)c2ccccc2)C(=O)O)cc1 | solubility thermodynamic [3]: 25 µg/mL (≈ 43.8 µM); solubility thermodynamic [4]: > 10000 µg/mL |
| – | – | inactive | Cc1ccc[n+]2c1=NC(C)C=2COc1ccc(C[C@H](Nc2ccccc2C(=O)c2ccccc2)C(=O)O)cc1 (stereo partly drawn) | – |
| – | – | inactive | O=C(c1ccccc1)c1ccccc1N[C@@H](Cc1ccc(OCc2cnc3ccccc3c2)cc1)C(=O)O | – |
| – | – | – | O=C(c1ccccc1)c1ccccc1N[C@@H](Cc1ccc(OC2CCN2C(c2ccccc2)c2ccccc2)cc1)C(=O)O (stereo partly drawn) | Ki [1]: 1620 nM |
| – | – | – | Cc1ccc(C)c(COc2ccc(C[C@H](Nc3ccccc3C(=O)c3ccccc3)C(=O)O)cc2)c1 | Log Ki [8]: inactive |
| 126 | 1050 | – | Cc1sc(-c2ccccc2)nc1CCOc1ccc(C[C@H](Nc2ccccc2C(=O)c2ccccc2)C(=O)O)cc1 | solubility thermodynamic [3]: 2 µg/mL (≈ 3.55 µM); solubility thermodynamic [4]: < 1 µg/mL |
| – | – | inactive | Cc1nc(COc2ccc(C[C@H](Nc3ccccc3C(=O)c3ccccc3)C(=O)O)cc2)n2nc(Cl)ccc12 | – |
| – | – | inactive | Cc1ccc[n+]2c1=NC(c1ccccc1)C=2COc1ccc(C[C@H](Nc2ccccc2C(=O)c2ccccc2)C(=O)O)cc1 (stereo partly drawn) | – |
| > 3020 | > 10000 | – | Cc1oc(N2CCCCC2)nc1CCOc1ccc(C[C@H](Nc2ccccc2C(=O)c2ccccc2)C(=O)O)cc1 | – |
| 45.7 | 575 | – | Cc1ccc(-c2nc(CCOc3ccc(C[C@H](Nc4ccccc4C(=O)c4ccccc4)C(=O)O)cc3)c(C)o2)s1 | – |
| > 3020 | > 10000 | – | Cc1oc(-c2ccncc2)nc1CCOc1ccc(C[C@H](Nc2ccccc2C(=O)c2ccccc2)C(=O)O)cc1 | solubility thermodynamic [3]: 846 µg/mL (≈ 1540 µM); solubility thermodynamic [4]: 5 µg/mL (≈ 9.13 µM) |
| 407 | > 10000 | – | Cc1cc(CCOc2ccc(C[C@H](Nc3ccccc3C(=O)c3ccccc3)C(=O)O)cc2)nn1-c1ccccc1 | – |
| – | – | inactive | C/C(=C\c1ccccc1)COc1ccc(C[C@H](Nc2ccccc2C(=O)c2ccccc2)C(=O)O)cc1 | – |
| > 3020 | > 10000 | – | Cc1sc(N2CCN(C(=O)OC(C)(C)C)CC2)nc1CCOc1ccc(C[C@H](Nc2ccccc2C(=O)c2ccccc2)C(=O)O)cc1 | – |
| > 3020 | > 10000 | – | Cc1[nH]c(-c2ccccc2)nc1CCOc1ccc(C[C@H](Nc2ccccc2C(=O)c2ccccc2)C(=O)O)cc1 | – |
| – | – | inactive | COc1cc(OC)c(OC)cc1COc1ccc(C[C@H](Nc2ccccc2C(=O)c2ccccc2)C(=O)O)cc1 | – |
| – | – | inactive | O=C(c1ccccc1)c1ccccc1N[C@@H](Cc1ccc(O)cc1)C(=O)O | – |
| – | – | – | O=C(c1ccccc1)c1ccccc1N[C@@H](Cc1ccc(OCCOc2ccc(Br)cc2)cc1)C(=O)O | Log Ki [9]: inactive |
| > 3020 | > 10000 | – | COCn1c(-c2ccccc2)nc(C)c1CCOc1ccc(C[C@H](Nc2ccccc2C(=O)c2ccccc2)C(=O)O)cc1 | – |
| – | – | inactive | COc1ccc(COc2ccc(C[C@H](Nc3ccccc3C(=O)c3ccccc3)C(=O)O)cc2)nc1OC | – |
| – | – | inactive | Cc1ccc2cc(COc3ccc(C[C@H](Nc4ccccc4C(=O)c4ccccc4)C(=O)O)cc3)ccc2n1 | – |
| > 3020 | > 10000 | – | Cc1sc(-c2ccncc2)nc1CCOc1ccc(C[C@H](Nc2ccccc2C(=O)c2ccccc2)C(=O)O)cc1 | – |
| – | – | inactive | CN(CCOc1ccc(C[C@H](Nc2ccccc2C(=O)c2ccccc2)C(=O)O)cc1)Cc1cccs1 | – |

| Ki [5] [nM] | EC50 [6] [nM] | Log Ki [7] | SMILES | also measured |
| --- | --- | --- | --- | --- |
| – | – | inactive | COc1ccc(COc2ccc(C[C@H](Nc3ccccc3C(=O)c3ccccc3)C(=O)O)cc2)cc1Br | – |
| 107 | 389 | – | COc1ccc(-c2nc(CCOc3ccc(C[C@H](Nc4ccccc4C(=O)c4ccccc4)C(=O)O)cc3)c(C)o2)cc1 | – |
| 1860 | > 10000 | – | COCCNc1nc(CCOc2ccc(C[C@H](Nc3ccccc3C(=O)c3ccccc3)C(=O)O)cc2)c(C)s1 | solubility thermodynamic [3]: 210 µg/mL (≈ 375 µM); solubility thermodynamic [4]: 210 µg/mL (≈ 375 µM) |
| > 3020 | > 10000 | – | Cc1nc(-c2ccccc2)nn1CCOc1ccc(C[C@H](Nc2ccccc2C(=O)c2ccccc2)C(=O)O)cc1 | solubility thermodynamic [3]: 4 µg/mL (≈ 7.32 µM); solubility thermodynamic [4]: 1 µg/mL (≈ 1.83 µM) |
| – | – | – | COc1ccc(COc2ccc(C[C@H](Nc3ccccc3C(=O)c3ccccc3)C(=O)O)cc2)cc1 | Log Ki [8]: inactive |
| > 3020 | 6460 | – | Cc1sc(N2CCN(C)CC2)nc1CCOc1ccc(C[C@H](Nc2ccccc2C(=O)c2ccccc2)C(=O)O)cc1 | solubility thermodynamic [3]: 10 µg/mL (≈ 17.1 µM); solubility thermodynamic [4]: > 6000 µg/mL |
| > 3020 | > 10000 | – | Cc1sc(NCCCN(C)C)nc1CCOc1ccc(C[C@H](Nc2ccccc2C(=O)c2ccccc2)C(=O)O)cc1 | – |
| 56.2 | 257 | – | Cc1oc(-c2ccc(F)cc2)nc1CCOc1ccc(C[C@H](Nc2ccccc2C(=O)c2ccccc2)C(=O)O)cc1 | – |
| 138 | > 10000 | – | Cn1cc(-c2ccccc2)nc1CCOc1ccc(C[C@H](Nc2ccccc2C(=O)c2ccccc2)C(=O)O)cc1 | solubility thermodynamic [3]: 4 µg/mL (≈ 7.33 µM); solubility thermodynamic [4]: < 1 µg/mL |
| – | – | – | O=C(c1ccccc1)c1ccccc1N[C@@H](Cc1ccc(OCCc2cc(Br)no2)cc1)C(=O)O | Log Ki [8]: inactive |
| 468 | 2750 | – | Cc1ccsc1-c1nc(CCOc2ccc(C[C@H](Nc3ccccc3C(=O)c3ccccc3)C(=O)O)cc2)c(C)o1 | – |
| – | – | – | Cc1ncsc1CCOc1ccc(C[C@H](Nc2ccccc2C(=O)c2ccccc2)C(=O)O)cc1 | Log Ki [9]: inactive |
| – | – | inactive | COc1ccc(COc2ccc(C[C@H](Nc3ccccc3C(=O)c3ccccc3)C(=O)O)cc2)cc1OC | – |
| – | – | – | CN(C)C(=O)c1cccc(COc2ccc(C[C@H](Nc3ccccc3C(=O)c3ccccc3)C(=O)O)cc2)n1 | Log Ki [8]: inactive |
| > 3020 | > 10000 | – | Cc1sc(N(C)C)nc1CCOc1ccc(C[C@H](Nc2ccccc2C(=O)c2ccccc2)C(=O)O)cc1 | – |
| 178 | 1820 | – | Cc1cc(-c2nc(CCOc3ccc(C[C@H](Nc4ccccc4C(=O)c4ccccc4)C(=O)O)cc3)c(C)s2)no1 | – |
| – | – | – | COC(COc1ccc(C[C@H](Nc2ccccc2C(=O)c2ccccc2)C(=O)O)cc1)c1ccccc1 (stereo partly drawn) | Ki [1]: 794 nM |
| – | – | – | Cc1oc(-c2ccccc2)nc1CCOc1ccc(C[C@H](Nc2ccccc2C(=O)c2ccccc2)C(=O)O)cc1 [FARGLITAZAR] | solubility thermodynamic [3]: < 1 µg/mL; solubility thermodynamic [4]: < 1 µg/mL |
| 1910 | > 10000 | – | Cc1sc(N2CCOCC2)nc1CCOc1ccc(C[C@H](Nc2ccccc2C(=O)c2ccccc2)C(=O)O)cc1 | solubility thermodynamic [3]: 180 µg/mL (≈ 315 µM); solubility thermodynamic [4]: 4 µg/mL (≈ 7 µM) |
| – | – | inactive | O=C(c1ccccc1)c1ccccc1N[C@@H](Cc1ccc(OCC2COC(C3CCCCC3)O2)cc1)C(=O)O (stereo partly drawn) | – |
| – | – | – | CC(C)c1ccc(COc2ccc(C[C@H](Nc3ccccc3C(=O)c3ccccc3)C(=O)O)cc2)cc1 | Log Ki [9]: inactive |
| – | – | inactive | Cc1cc(C)c(C)c(COc2ccc(C[C@H](Nc3ccccc3C(=O)c3ccccc3)C(=O)O)cc2)c1C | – |
| – | – | – | O=C(c1ccccc1)c1ccccc1N[C@@H](Cc1ccc(OCCc2ccc(Cl)cc2)cc1)C(=O)O | Log Ki [9]: inactive |
| – | – | – | CCOc1ccc(COc2ccc(C[C@H](Nc3ccccc3C(=O)c3ccccc3)C(=O)O)cc2)cc1 | Log Ki [8]: inactive |
| – | – | inactive | COc1cc(COc2ccc(C[C@H](Nc3ccccc3C(=O)c3ccccc3)C(=O)O)cc2)cc(Br)c1OC | – |
